The values that follow come from ChEMBL document CHEMBL1671632, “Genetic basis of multidrug resistance in Acinetobacter baumannii clinical isolates at a tertiary medical center in Pennsylvania” (2008).

For test [1], the system named is Acinetobacter baumannii. The test is described as follows: Antimicrobial activity against multidrug-resistant Acinetobacter baumannii assessed as resistant isolates by disk diffusion method. The format is functional. In short, it runs like this:
(§1)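 Standard disk diffusion was done on Mueller-Hinton agar with ampicillin-sulbactam, ceftazidime, cefepime, meropenem, tobramycin, gentamicin, ciprofloxacin and tetracycline. Isolates were called susceptible or resistant using CLSI breakpoints.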
In general terms: A growth-free zone around the sample is the usual read-out of agar diffusion tests.

Test [2] relates to Acinetobacter baumannii. The test can be described thus: Antimicrobial activity against multidrug-resistant Acinetobacter baumannii assessed as resistant isolates by disk diffusion method in presence of beta-lactamase inhibitor Sulbactam. The format is functional. The essentials: as §1
For test [3], the system named is Acinetobacter baumannii. The test can be described thus: Antimicrobial activity against Acinetobacter baumannii AB026 transformant harboring bla-OXA-23 gene by Etest method. The format is functional.
The subject of test [4] is Acinetobacter baumannii. The test is described as follows: Antimicrobial activity against Acinetobacter baumannii HE130 lacking bla-OXA-23 gene by Etest method.
The subject of test [5] is Acinetobacter baumannii. The test can be described thus: Antimicrobial activity against Acinetobacter baumannii AB017 transformant harboring bla-OXA-23 gene by Etest method. The format is functional.
Test [6] has as its system Acinetobacter baumannii. The test is described as follows: Antimicrobial activity against multidrug-resistant Acinetobacter baumannii expressing armA and bla oxa-23 gene assessed as resistant isolates by disk diffusion method. The format is functional. In short, it runs like this:
as §1

Test [7] has as its system Acinetobacter baumannii. The test is described as follows: Antimicrobial activity against multidrug-resistant Acinetobacter baumannii expressing aac(6')-1b gene by Etest method. The format is functional.
In test [8] the test system is Acinetobacter baumannii. The test can be described thus: Antimicrobial activity against multidrug-resistant Acinetobacter baumannii expressing armA gene by Etest method. The format is functional.
The subject of test [9] is Acinetobacter baumannii. The test is described as follows: Antimicrobial activity against multidrug-resistant Acinetobacter baumannii expressing aph(3')-Vla gene by Etest method. The format is functional.
Test [10] concerns Acinetobacter baumannii. The test can be described thus: Antimicrobial activity against multidrug-resistant Acinetobacter baumannii by Etest method. The format is functional.

≈ marks a conversion by molar mass, not a printed value. A value given as a limit tells only on which side of the number the result lay.

Take `CN(C)[C@@H]1C(O)=C(C(N)=O)C(=O)[C@@]2(O)C(O)=C3C(=O)c4c(O)cccc4[C@@](C)(O)[C@H]3C[C@@H]12` [TETRACYCLINE]: the Activity with Acinetobacter baumannii [1] is recorded as 79.6%.

`CC1(C)S[C@@H]2[C@H](NC(=O)[C@H](N)c3ccccc3)C(=O)N2[C@H]1C(=O)O` [AMPICILLIN]: the Activity in the test on Acinetobacter baumannii [2] is given as 40.8%.

For the compound `CO/N=C(\C(=O)N[C@@H]1C(=O)N2C(C(=O)[O-])=C(C[N+]3(C)CCCC3)CS[C@H]12)c1csc(N)n1` [CEFEPIME], the Activity with Acinetobacter baumannii [1] turned out to be 79.6%.

For the compound `O=C(O)c1cn(C2CC2)c2cc(N3CCNCC3)c(F)cc2c1=O` [CIPROFLOXACIN], the Activity with Acinetobacter baumannii [1] is reported as 95.9%.

On to GENTAMICIN, for which, in the test on Acinetobacter baumannii [1], the Percent resistant isolates was found to be 77.6%.

For orientation: MIC means the smallest concentration in the dilution series that meets the test's criterion for growth inhibition. High values mean weaker potency, low ones greater potency. As for `C[C@@H](O)[C@H]1C(=O)N2C(C(=O)O)=C(S[C@@H]3CN[C@H](C(=O)N(C)C)C3)[C@H](C)[C@H]12` [MEROPENEM], the MIC in the test on Acinetobacter baumannii [3] was found to be 6 µg/mL (≈ 15.6 µM); against Acinetobacter baumannii [4], 0.125 µg/mL (≈ 0.326 µM). In addition, in the test with Acinetobacter baumannii [1], the Activity was determined as 22.4%.

On to `CC(C)(O/N=C(\C(=O)N[C@@H]1C(=O)N2C(C(=O)[O-])=C(C[n+]3ccccc3)CS[C@H]12)c1csc(N)n1)C(=O)O` [CEFTAZIDIME], for which the Activity with Acinetobacter baumannii [1] was 87.8%.

In the case of `C[C@@H](O)[C@H]1C(=O)N2C(C(=O)O)=C(SCCNC=N)C[C@H]12` [IMIPENEM ANHYDROUS], the MIC with Acinetobacter baumannii [4] was determined as 0.5 µg/mL (≈ 1.67 µM); in the test on Acinetobacter baumannii [5], 4 µg/mL (≈ 13.4 µM). Further, the Activity with Acinetobacter baumannii [6] is reported as 18.4%.

Regarding `NCC[C@H](O)C(=O)N[C@@H]1C[C@H](N)[C@@H](O[C@H]2O[C@H](CN)[C@@H](O)[C@H](O)[C@H]2O)[C@H](O)[C@H]1O[C@H]1O[C@H](CO)[C@@H](O)[C@H](N)[C@H]1O` [AMIKACIN], the MIC against Acinetobacter baumannii [7] is 2 µg/mL (≈ 3.42 µM); against Acinetobacter baumannii [8], > 256 µg/mL; in the test with Acinetobacter baumannii [9], 12 µg/mL (≈ 20.5 µM); in the test on Acinetobacter baumannii [10], 128 µg/mL (≈ 219 µM). For the same compound, in the test on Acinetobacter baumannii [1], the Activity is 36.7%.

On to `NC[C@H]1O[C@H](O[C@H]2[C@H](O)[C@@H](O[C@H]3O[C@H](CO)[C@@H](O)[C@H](N)[C@H]3O)[C@H](N)C[C@@H]2N)[C@H](N)C[C@@H]1O` [TOBRAMYCIN], for which, in the test on Acinetobacter baumannii [1], the Activity turned out to be 61.2%.
